# According to paper PMC6237275 (Chemical science, 2013):
# Residues, ends and D or L forms follow the SMILES beside them.
# Tests used:
# MCF-7 cells [1] = assay: Microinjection and time-lapse video microscopy, MCF-7; format: cell-based
# Method in brief: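 MCF-7 cells are synchronized 48 h in 0.1% FCS, then released with 10% serum. At 20 h post-release, cells are microinjected in PBS with 70 kDa FITC-dextran (1 μg μL−1) plus peptide (50 μM) or GST-fusion protein (1 μg μL−1). Controls are FITC-dextran alone or non-injected cells. Time-lapse images every 30 min; first mitosis scored for abnormality and duration. Fisher's exact test.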
# [2] = system: CtBP1 homodimerization (CtBP1 fused to 434 repressor); assay: CtBP1 reverse two-hybrid system; format: cell-based; settings: for Target (homodimerization disrupted in RTHS): CtBP1 and CtBP2 RTHS, SICLOPPS; for Rank (top 3 CtBP1/CtBP2 inhibitors identified by SICLOPPS): ranked by drop spotting, CtBP1/CtBP2 RTHS
# Method in brief: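 E. coli reverse two-hybrid hosts carry SICLOPPS cyclic peptide library plasmids; only clones whose peptide disrupts CtBP homodimerization survive on selective media. For CtBP1, 104 surviving colonies were picked, and their plasmids were isolated and retransformed into the CtBP1 RTHS. For drop-spotting, 2.5 μL of serial cell dilutions go onto selective plates with and without […].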
# lactate dehydrogenase = assay: Lactate dehydrogenase activity; format: biochemical; settings: at concentrations of up to 100 μM
# MDA-MB-453 cells = assay: Microinjection and time-lapse video microscopy, MDA-MB-453; format: cell-based; settings: microinjected 50 μM
# [3] = system: CtBP2 homodimerization (CtBP2 fused to 434 repressor); assay: CtBP2 reverse two-hybrid system; format: cell-based; settings: arabinose-induced peptide production; 50 μM IPTG; minimal (selective) media
# CtBP1 (His–CtBP1) = CtBP1 (His–CtBP1) (Homo sapiens, UniProt Q13363); assay: FRET-based CtBP1/NADH-binding assay
# MCF-7 cells [4] = assay: Time-lapse video microscopy, peptide in medium, MCF-7; format: cell-based
# Method in brief: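 Cell-penetrating peptide or TAT alone goes into the medium of asynchronous MCF-7 cultures, imaged by time-lapse microscopy every 30 min for 65 h. Each cell's first mitosis is scored for abnormality (prolonged rounding, failed cytokinesis, death), with time in mitosis per cell. Total cell number increase is taken over the first 48 h. Fisher's exact test; experiments repeated at least twice.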
# GST–CtBP1 / His–CtBP1 = assay: GST pull down assay; format: biochemical; settings: presence of NADH; 50 mM Tris–HCl pH 7.2 pull-down buffer
# Method in brief: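 Recombinant GST-CtBP1 and His-CtBP1 are expressed in E. coli and purified on glutathione or nickel resin, with 30 min 0.25 mM pyruvate on-resin to oxidize bound NADH. 10 mg mL−1 bacterial lysate blocks nonspecific binding.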
# His–CtBP1 = assay: Size exclusion chromatography of His–CtBP1; format: biochemical; settings: increasing concentrations of NADH; Superdex 200, PBS
# [5] = system: CtBP1/CtBP2 dimerization (CFP–CtBP1, YFP–CtBP2) in COS-7 cells; assay: CtBP cellular compartmentalization assay; format: cell-based; settings: 100 μM
# Method in brief: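 COS-7 cells transfected with CFP–CtBP1 (pSCFP3A-based) and YFP–CtBP2 (pSYFP2-based) expression vectors. Test compound as TAT conjugate (100 μM) or 100 μM TAT added to medium. Expression and co-localization were imaged by fluorescence microscopy, and cells were scored by line analysis for cytoplasmic CFP–CtBP1, with cell numbers counted. Fisher's exact test on contingency tables versus TAT-treated cells.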
# MCF-7 cells [6] = assay: Micronuclei assay, MCF-7; format: cell-based; settings: up to 100 μM TAT; 48 h; >400 cells scored
# Method in brief: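 Peptides are added to the medium of asynchronous MCF-7 cultures, and cells are fixed after 48 h for micronuclei counting, with >400 cells scored per point. Data are mean ± SEM of triplicate wells from a representative of at least two independent experiments. One-way ANOVA with Tukey's post hoc test.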
# breast cancer cells = settings: ref [31]; cited from earlier work
# CtBPs = settings: high concentrations of MTOB; ref [37]; cited from earlier work
# colon cancer cells = settings: ref [36]; cited from earlier work
molecule,measurement,setting,value
GST–CtBP^DD: construct encoding the central dimerization domain (110–359) of CtBP2,Cells with aberrant mitosis phenotype,"MCF-7 cells [1]; protein injected at 1 μg μL−1 in PBS, MCF-7 (Fig. 7e)",45%
same,Time in mitosis (in words),"MCF-7 cells [1]; protein injected at 1 μg μL−1 in PBS, MCF-7 (Fig. 7f)","increased the time in mitosis, in line with that observed in CP61-treated cells"
CSCC[C@@H]1NC(=O)[C@H](CCCNC(=N)N)NC(=O)[C@H](C(C)C)NC(=O)[C@H](C(C)C)NC(=O)[C@H]([C@@H](C)O)NC(=O)[C@H](Cc2c[nH]c3ccccc23)NC(=O)CNC(=O)[C@H](CO)NC(=O)[C@H](Cc2ccc(O)cc2)NC1=O [CP61] (cyclo(GWTVVRMYS)),Mitoses that were aberrant,"MCF-7 cells [1]; microinjected 50 μM, MCF-7, control-injected 10.2%, P < 0.0001 (Fig. 8a)",50.8%
same,Mean length of time in mitosis,"MCF-7 cells [1]; microinjected 50 μM, MCF-7, control-injected 1.9 h (Fig. 8b)",4 h
same,Target (homodimerization disrupted in RTHS),[2],CtBP1/CtBP2
same,Survival on selective media / disruption of CtBP1 homodimerization,"[2]; arabinose-induced peptide production, 50 μM IPTG, minimal (selective) media",Restoration of growth with arabinose
same,Rank (top 3 CtBP1/CtBP2 inhibitors identified by SICLOPPS),[2],1
same,Effect on activity of lactate dehydrogenase,lactate dehydrogenase,no effect
same,Length of time in mitosis (in words),MDA-MB-453 cells; MDA-MB-453 (Fig. 8b),did not affect the length of time MDA-MB-453 cells spent in mitosis
same,Percentage of mitoses that were aberrant (in words),"MDA-MB-453 cells; MDA-MB-453, P > 0.05 compared to control-injected",did not significantly affect the percentage of mitoses that were aberrant
same,Survival on selective media / disruption of CtBP2 homodimerization,[3],Restoration of growth with arabinose
same,Reduction of NADH-dependent FRET signal (CtBP1–NADH interaction),"CtBP1 (His–CtBP1); excitation 285 nm, emission 425 nm, 300 nM His–CtBP1, room temperature","reduced upon addition of CP61, in a dose-dependent manner"
same,Mechanism of inhibition of NADH-binding,CtBP1 (His–CtBP1); maximum FRET signal at saturating NADH reduced in a CP61-dependent manner,allosteric mechanism for inhibition of NADH-binding
same,Concentration inhibiting the cellular function of CtBPs,MCF-7 cells [4]; in cells (discussion summary),50 µM
same,Disruption of NADH-dependent association between GST–CtBP1 and His–CtBP1,GST–CtBP1 / His–CtBP1,disrupted
NC(=O)C1=CN([C@@H]2O[C@H](COP(=O)(O)OP(=O)(O)OC[C@H]3O[C@@H](n4cnc5c(N)ncnc54)[C@H](O)[C@@H]3O)[C@@H](O)[C@H]2O)C=CC1 [NADH],Monomer to dimer shift of CtBP1,His–CtBP1,shifted to a peak corresponding to dimeric CtBP1 in a dose-dependent manner
SGW RLIRLY (head to tail) [CP65],Target (homodimerization disrupted in RTHS),[2],CtBP1/CtBP2
same,Rank (top 3 CtBP1/CtBP2 inhibitors identified by SICLOPPS),[2],3
GRKKRRQRRRPPQ [TAT],Nuclear co-localization of CtBPs,[5],showed the expected co-localization with YFP–CtBP2 in the nucleus
same,Cells containing micronuclei,MCF-7 cells [6],Approximately 7%
same,Increase in cell numbers,"MCF-7 cells [4]; 50 μM, 48 hours",111%
SGW PLSTWY (head to tail) [CP68],Target (homodimerization disrupted in RTHS),[2],CtBP1/CtBP2
same,Rank (top 3 CtBP1/CtBP2 inhibitors identified by SICLOPPS),[2],2
"CSCCC(=O)C(=O)O [MTOB, 2-keto-4-methylthiobutyrate]",Repression of multiple CtBP-targeted genes,breast cancer cells,reverse the repression of multiple CtBP-targeted genes in breast cancer cells
same,Recruitment of CtBPs to target promoters,CtBPs,inhibiting the recruitment of CtBPs to target promoters
same,Repression of pro-apoptotic gene BIK,colon cancer cells,reverse the repression of the pro-apoptotic gene BIK in colon cancer cells
